Results on five compounds are retold here after ChEMBL document CHEMBL1158691, “Brevicompanine C, cyclo-(D-Ile-L-Trp), and cyclo-(D-Leu-L-Trp), plant growth regulators from Penicillium brevi-compactum” (2005).

Experiment [1] concerns Lactuca sativa. Nature of the experiment: Induction of root elongation in lettuce seedlings at 100 mg/L after 4 days under 100 uE/m'2 light relative to control. The experiment is classed as functional. The essentials:
(§1)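 Lactuca sativa cv. Kingcisco seeds sown on filter paper wetted with deionized water, 1 day at 24 °C in continuous light (100 μE/m² s). Uniform seedlings (radicles 2 mm) moved to small dishes on filter paper with 1 mL deionized water containing test compound, kept 4 days at 24 °C in continuous light. Hypocotyl and root lengths measured; mean compared with untreated control; triplicate experiments.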

For experiment [2], the system named is Lactuca sativa. Kind of experiment: Inhibition of hypocotyl elongation of lettuce seedlings at 100 mg/L after 4 days under 100 uE/m'2 light relative to control. The experiment is classed as functional. In a few lines:
as §1

The test system of experiment [3] is Lactuca sativa. Nature of the experiment: Induction of root elongation in lettuce seedlings at 1 to 100 mg/L after 4 days under 100 uE/m'2 light. The class given is functional, organism-based. In a few lines:
as §1

The subject of experiment [4] is Lactuca sativa. Nature of the experiment: Inhibition of root elongation in lettuce seedlings at 1 to 100 mg/L after 4 days under 100 uE/m'2 light. The experiment is classed as functional, organism-based. The essentials: as §1
In experiment [5] the test system is Lactuca sativa. Nature of the experiment: Inhibition of hypocotyl elongation in lettuce seedlings at 1 to 100 mg/L after 4 days under 100 uE/m'2 light relative to control. The class given is functional, organism-based. In a few lines: as §1
In experiment [6] the test system is Lactuca sativa. Nature of the experiment: Induction of hypocotyl elongation in lettuce seedlings at 100 mg/L after 4 days under 100 uE/m'2 light. The class given is functional. In a few lines:
as §1

Experiment [7] has as its system Lactuca sativa. Nature of the experiment: Induction of hypocotyl elongation in lettuce seedlings at 1 mg/L after 4 days under 100 uE/m'2 light. The experiment is classed as functional. In a few lines: as §1
Experiment [8] has as its system Lactuca sativa. Nature of the experiment: Induction of hypocotyl elongation in lettuce seedlings at 10 mg/L after 4 days under 100 uE/m'2 light. The experiment is classed as functional. The essentials: as §1

SMILES strings stand for the structures. The source made the active and inactive calls. No cut-off for these calls is given here.

Take `C=CC(C)(C)[C@@]12C[C@H]3C(=O)N[C@H](C(C)C)C(=O)N3[C@@H]1Nc1ccccc12` [BREVICOMPANINE]: the Activity in the experiment with Lactuca sativa [1] was 212%. In the experiment with Lactuca sativa [2] (96 h), this compound came in with an inhibition at 100 µg/mL of 46%. Further, the result in the experiment on Lactuca sativa [3] was Active.

In the case of `O=C(O)Cc1c[nH]c2ccccc12`, the result in the experiment with Lactuca sativa [4] and with Lactuca sativa [5] was Active.

On to `CC[C@H](C)[C@H]1NC(=O)[C@H](Cc2c[nH]c3ccccc23)NC1=O`, for which the Activity in the experiment with Lactuca sativa [1] was found to be 167%. For the same compound, in the experiment on Lactuca sativa [2], the outcome was inactive. Further, the result in the experiment on Lactuca sativa [3] was Active.

Regarding `C=C1C[C@]23C[C@@]1(O)CC[C@H]2[C@@]12C=C[C@H](O)[C@](C)(C(=O)O1)C2[C@@H]3C(=O)O` (stereo partly specified) [GIBBERELLINE], the Activity in the experiment with Lactuca sativa [1] was determined as 164%; in the experiment with Lactuca sativa [6], 433%; in the experiment on Lactuca sativa [7], 433%; in the experiment with Lactuca sativa [8], 433%. Moreover, the outcome in the experiment on Lactuca sativa [3] was Active.

For the compound `CC(C)C[C@H]1NC(=O)[C@H](Cc2c[nH]c3ccccc23)NC1=O`, the Activity in the experiment on Lactuca sativa [1] is 164%. The outcome in the experiment on Lactuca sativa [2] was inactive. Further, the result in the experiment on Lactuca sativa [3] was Active.

For orientation: inhibition means the relative decrease from the control value, in per cent. High values mean a strong effect, low ones a weak effect.
